Screening results (PubChem)
A selection: hits, their analogues and other compounds. The true share with any hit is near 2.4%.
TCR-CD3 inh = inhibitors of human TCR-CD3 interaction, primary screen, biochemical, fluorescence, TAMRA-labeled TCR probe | inhibition, % at 9.4 µM | hit rate 0.37% among 360,000 | AID 651800, 2012; in the data active means inhibition above about 19%;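 further: recombinant mutant TCR 2C K166C tagged with TAMRA read by polarization; 0% = receptor in buffer alone and 100% = receptor with positive control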
Apaf-1 inh = inhibitors of human Apaf-1 apoptosome, primary screen, biochemical, DEVD-Rh110 fluorescence, uHTS; hit rate 0.71% among 330,000; reconstituted apoptosome caspase-3 activity; Apoptotic protease-activating factor 1 (Homo sapiens), O14727; inhibition, % at 20 µM; active means inhibition of at least 40% at 20 µM;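 further: plate controls were DMSO wells for no effect and DEVD-CHO caspase inhibitor wells for full effect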
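System – cell-free apoptosome with Apaf-1, procaspase-3 and caspase-9 · Buffer or medium – pH 7.5 Hepes buffer with CHAPS, BSA, DTT · Also added – cytochrome c with DEVD-Rh110 · Times – 30 min compound preincubation, 50 min activation, room temperature · Technique – Rh110 fluorescence intensity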
GSTO1 inh = inhibitors of recombinant GSTO1, primary screen, counter-screen for RBBP9 inhibitor project, biochemical, fluorescence polarization; Glutathione S-transferase omega-1 (Homo sapiens), P78417; activity-based probe fluorescence polarization; inhibition, % at 5.96 µM; hit rate 1.1% among 300,000; AID 1974, 2009;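 active means inhibition above the campaign mean inhibition plus 3 SD, cut at about 35% in these data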;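 further: 0% = GSTO1-1 with DMSO and 100% = wells lacking GSTO1-1 enzyme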
Target sequence (P78417 whole entry, looked up): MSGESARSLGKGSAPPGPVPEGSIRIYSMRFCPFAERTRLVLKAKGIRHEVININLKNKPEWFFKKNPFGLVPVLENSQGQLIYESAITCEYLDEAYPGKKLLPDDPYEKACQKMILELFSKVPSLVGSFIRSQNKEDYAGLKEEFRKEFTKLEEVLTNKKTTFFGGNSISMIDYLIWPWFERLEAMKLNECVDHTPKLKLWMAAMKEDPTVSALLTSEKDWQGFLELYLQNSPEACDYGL
SIAE primary = human SIAE inhibitors, primary screen, biochemical, fluorescence polarization, FP-Rh probe, 1536-well HTS; Sialate O-acetylesterase (Homo sapiens), Q9HAT2; SIAE FP-Rh probe binding; inhibition, % at 9.66 µM; hit rate 0.69% among 370,000;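 active means inhibition above a cutoff: mean of compounds within the control limits plus 3 SD of those, cut at about 17% in these data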;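 further: 0% = plate median of compound wells and 100% = probe without SIAE protein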
TDP2 absorb = human TDP2 enzyme inhibitors, primary screen, biochemical, epi absorbance, recombinant enzyme. AID 720702, 2013. hit rate 0.34% among 370,000. inhibition, % at 12.8 µM. T5PNP hydrolysis, p-nitrophenol absorbance 415 nm;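 active means inhibition above the mean of all tested compounds plus 3 SD, set per campaign, cut at about 25% in these data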;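 further: 0% = DMSO with enzyme and 100% = buffer with substrate but no TDP2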
Target sequence (O95551 whole entry, looked up): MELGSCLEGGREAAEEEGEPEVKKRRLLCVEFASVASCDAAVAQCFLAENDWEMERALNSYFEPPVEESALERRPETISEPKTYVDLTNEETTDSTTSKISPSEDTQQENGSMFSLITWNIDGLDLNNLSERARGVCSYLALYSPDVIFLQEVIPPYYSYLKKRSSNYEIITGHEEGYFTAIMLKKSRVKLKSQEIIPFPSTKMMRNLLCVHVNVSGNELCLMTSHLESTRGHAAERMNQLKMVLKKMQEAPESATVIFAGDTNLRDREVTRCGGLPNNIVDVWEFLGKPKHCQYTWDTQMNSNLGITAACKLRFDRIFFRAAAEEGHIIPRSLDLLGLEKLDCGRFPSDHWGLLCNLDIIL
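Read-out basis: percent inhibition. System: recombinant human TDP2. Buffer or medium: Mg2+-containing Tris-HCl buffer, pH 7.5. Repeats: single replicate. Timing: reaction 2 h, 37 °C. Benchmarks: high control without enzyme, low control DMSO plus TDP2. Probe or stimulus: 5 mM T5PNP. Doses: 12.8 µM only. Measured by: epi absorbance of p-nitrophenol freed from T5PNP by hydrolysis.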
PAD4 inh = human PAD4 inhibitors, primary screen, biochemical, fluorescence polarization, 1536-well format; recombinant PAD4, RCA probe fluorescence polarization; inhibition, % at 6.36 µM; hit rate 0.41% among 330,000;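 active means percent inhibition above a cutoff equal to the mean of all tested compounds plus 3 SD, cut at about 15% in these data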;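 further: 0% = PAD4 with RCA probe and DMSO and 100% = probe without PAD4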
* = called active by the depositor; x = no result shown; + = active, no number.

SMILES	TCR-CD3 inh	Apaf-1 inh	GSTO1 inh	SIAE primary	TDP2 absorb	PAD4 inh
CN1C(=O)c2ccccc2N(C)C1c1cccc(O)c1 (stereo not drawn)	4	5	3	-9	-19	2
CCCC(=O)C1=C(O)C(C(=O)OC)C(C)(C)CC1=NCCCCCC(=O)O (stereo not drawn)	-4	-3	-1	-5	-6	0
O=C(CSc1nnc2ccccn12)c1ccc(Cl)cc1	-2	2	36*	2	-5	-1
CCSC(=Nc1ccccc1)C1=C(O)COC1=O	-1	2	-2	19*	3	1
COc1ccccc1CNS(=O)(=O)c1ccc(-c2cc(C)no2)cc1	-1	45*	6	10	1	1
C=CC(=O)Nc1ccc(Nc2nc(NC3CCC(N(C)C)CC3)nc3c2ncn3C(C)C)cc1 (stereo not drawn)	x	46*	x	x	x	3
CC1(C(=O)NCc2cccs2)CCN1C(=O)Cc1cccc2ccccc12 (stereo not drawn)	0	x	x	9	2	x
COC(=O)c1ccc(-n2c(C)cc(C(=O)CCl)c2C)cc1	-1	-5	87*	7	15	-3
O=C(CCl)NC1CCCc2ccccc21 (stereo not drawn)	6	-4	72*	1	-11	7
Cc1ccc(CNc2ccc3c(c2)OCO3)cc1	x	x	24	x	x	-20
CCN(CC)CCCN1C=C2C(=O)C(C)(OC(=O)CCC(=O)OC)C(=O)C=C2C=C1C1CC1 (stereo not drawn)	1	39	25	6	21	-6
COc1cc(/C=C2/C(=O)N(c3ccc(C(=O)O)cc3)N=C2C)cc(OC)c1O	-9	78*	x	-35	21	x
CC(=O)c1cccc(N2Cc3ccccc3C2=NC(=O)CCl)c1	3	-12	78*	-1	-9	-4
Cn1c(=O)c2cc(NC(=O)Cc3cccc4ccccc34)ccc2n1-c1ccccc1	-4	x	x	3	4	x
CC(C)C1N=C2c3ccccc3N=C(SCc3cc(=O)n4cc(Cl)ccc4n3)N2C1=O (stereo not drawn)	-7	3	16	19*	12	-4
COc1ccc(Cn2cccc(NC(=O)Nc3ccc(F)cc3)c2=O)cc1	-1	8	3	-7	-12	-3
CCN(CC)c1ccc(/C=N/Nc2nc3ccccc3[nH]2)c(O)c1	-3	18	-22	28*	-9	-11
NC(=S)N/N=C/c1cccc(O)c1O	-7	10	84*	9	5	0
COc1ccc2cc1Oc1ccc(cc1)C[C@H]1c3c(cc(OC)c4c3Oc3c(ccc5c3[C@H](C2)N(C)CC5)O4)CCN1C	x	59*	x	x	x	-4
O=S(=O)(NCC(c1ccco1)N1CCN(c2ccccc2)CC1)c1ccc(F)cc1 (stereo not drawn)	2	14	5	11	10	-2
CN1C(=O)N(C)C2(c3ccccc3)NC(=O)NC12c1ccccc1 (stereo not drawn)	7	0	-5	-4	-1	-4
COc1ccccc1-n1c(C)nc2cc(C(=O)NCC3CCCO3)ccc21 (stereo not drawn)	-3	-5	3	1	7	1
COCCNC(=O)c1cccc(OC2CCN(Cc3ccc(C(C)C)cc3)CC2)c1	1	6	1	-1	5	1
CCOC(=O)CN(C(=O)CSc1nnc(Cc2ccccc2)n1-c1ccc(C)cc1)c1ccccc1	4	14	4	5	4	-3
CNC(=S)NNC(=O)Cc1ccc(OC)cc1	4	-9	-6	1	7	-3
SMILES	TCR-CD3 inh	Apaf-1 inh	GSTO1 inh	SIAE primary	TDP2 absorb	PAD4 inh
O=C(c1ccccc1)c1coc2ccc(O)c(Cl)c12	1	-16	11	11	6	-3
COc1cc(-c2nnc(-c3cccs3)o2)cc(OC)c1OC	-4	6	-2	18*	-7	3
COc1ccc(-c2cc(C(=O)NN=Cc3ccc(O)c(OC)c3)[nH]n2)cc1	x	x	x	0	-4	x
O=c1cc(-c2ccccc2)oc2cc(O)ccc12	-3	x	x	9	-14	x
C=CCn1c(=O)c2ccccc2n2c(SCC(=O)c3ccccc3)nnc12	4	9	36*	-3	-9	-3
O=C(CN1C(=O)NC2(CCCCC2)C1=O)Oc1ccc2c(C(F)(F)F)cc(=O)oc2c1	-2	0	7	-6	-24	2
CC(=O)NCC(=O)OCN1C(=O)c2ccccc2C1=O	-10	-3	36*	2	-17	-1
O=C(Nc1ccc2nc3ccccc3nc2c1)c1ccc(Br)cc1	-2	19	-2	-75	8	-5
O=C(NCCNc1ccc2ccccc2c1)c1cccn2c(=O)c3sccc3nc12	x	51*	9	x	x	-6
CC(C)CNC(=O)COc1ccc2c3c(c(=O)oc2c1)CCC3	-6	-6	4	-6	-3	1
CC1CCc2c(sc3nc(CN4CCN(S(=O)(=O)c5ccccc5[N+](=O)[O-])CC4)[nH]c(=O)c23)C1 (stereo not drawn)	-6	18	-28	-9	9	1
Cc1ccc(O)c(NC(=O)c2noc(C(C)C)c2[N+](=O)[O-])c1	-3	-9	35*	0	-9	0
O=C(CN1C(=O)c2ccccc2C1=O)c1ccccc1	1	1	10	-2	2	-7
COc1ccc(NC2c3ncccc3C(=O)N2Cc2ccccc2)c(OC)c1 (stereo not drawn)	-4	-3	2	+	-2	-4
C/C(CC(=O)Nc1cccnc1)=N/NC(=O)COc1ccc(Cl)cc1Br	3	-21	-3	1	-3	-1
COC(=O)c1cccc(NC(=O)c2cc3ccccc3o2)c1	-2	18	-3	-9	-12	0
O=C(CCl)N(c1ccccc1)C1CCCCC1	-4	6	67*	-6	-8	2
Cc1[nH]n(-c2ccccc2)c(=O)c1-c1ccc(Cl)cc1	4	10	13	1	0	3
CCN(CC)CCCN1C=C2C(=O)C(C)(OC(=O)C3CCCC3)C(=O)C(c3ccccc3)=C2C=C1CCCC(=O)OC (stereo not drawn)	3	14	6	4	4	0
O=[N+]([O-])c1c(NCCCO)cc(SCc2ccco2)c2nonc12	11	10	35*	-2	21	6
C/C(=N\NC(=O)c1cccc(N/N=C(\C)c2cc(O)ccc2O)c1)c1cc(O)ccc1O	30*	-5	10	11	8	-11
